One may read the MIC as the lowest concentration that inhibits growth of the organism. Higher therefore signals a less susceptible organism.

Holding throughout (type): functional
Experiment [1] deals with Klebsiella pneumoniae. As to the kind of experiment: Antibacterial activity against Klebsiella pneumoniae FNSST 011 assessed as diameter of zone of inhibition at 30 ug/disc after 24 hrs by disc diffusion method. Particulars: FNSST 011, 24 h, read-out: DIZ. In a few lines:
(§1)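 Ampicillin 30 µg discs were the positive control on Mueller Hinton agar. The agar was spread with 100 µL of a 10^6 cfu/mL overnight TSB culture grown at 37 °C. Plates were incubated 24 h at 37 °C, and zone diameter was read including the 6 mm disc, in triplicate, mean ± SE.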
In general terms: A growth-free zone around the sample is the usual read-out of agar diffusion tests.

For experiment [2], the system named is Enterobacter cloacae. As to the kind of experiment: Antibacterial activity against CTX-15 expressing Enterobacter cloacae isolate 51 after 18 to 24 hrs by two-fold broth microdilution assay. On the technique in general: Dilution methods test growth across graded concentrations, often in twofold steps.
The subject of experiment [3] is Enterobacter cloacae. As to the kind of experiment: Antibacterial activity against TEM-1/SHV-12 expressing Enterobacter cloacae isolate 306 after 18 to 24 hrs by two-fold broth microdilution assay.
Experiment [4] relates to Escherichia coli. As to the kind of experiment: Antibacterial activity against TEM-1/SHV-12 expressing Escherichia coli isolate 237 after 18 to 24 hrs by two-fold broth microdilution assay. A digest of the protocol:
(§2)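 CLSI two-fold broth microdilution. Compounds dissolved in DMSO, 10 mg/mL stock, serially diluted to 400–0.09 µg/mL in Mueller Hinton broth. Wells inoculated with 10^6 CFU/mL bacteria and incubated 18–24 h at 37 °C. 0.2 mg/mL INT added for 30 min. MIC taken as the lowest concentration with no visible growth or pink colour. Triplicate.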

In experiment [5] the test system is Klebsiella pneumoniae. As to the kind of experiment: Antibacterial activity against TEM-1/SHV-12 expressing Klebsiella pneumoniae isolate 303 after 18 to 24 hrs by two-fold broth microdilution assay. In a few lines: (§3)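 CLSI two-fold broth microdilution was used. Compounds were dissolved in DMSO, brought to 10 mg/mL in medium, then serially diluted in Mueller Hinton broth over 400–0.09 µg/mL. Overnight MHB cultures were diluted to 10^6 CFU/mL, and 10 µL was added per well. Plates were incubated 18–24 h at 37 °C, then 0.2 mg/mL INT was added for 30 min at 37 °C. MIC was the lowest concentration with no visible growth or pink colour, triplicate.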

The subject of experiment [6] is Enterobacter cloacae. Put plainly: Antibacterial activity against TEM-1/CTX-M-15 expressing Enterobacter cloacae isolate 62 after 18 to 24 hrs by two-fold broth microdilution assay.
Experiment [7] has as its system Klebsiella pneumoniae. Put plainly: Antibacterial activity against Klebsiella pneumoniae FNSST 011 after 18 to 24 hrs by two-fold broth microdilution assay. A digest of the protocol:
as §3

In another experiment the test system is Acinetobacter baumannii. As to the kind of experiment: Antibacterial activity against SIM-1 expressing Acinetobacter baumannii isolate 170 after 18 to 24 hrs by two-fold broth microdilution assay. In a few lines:
as §2

The test system of experiment [8] is Enterococcus faecalis. Put plainly: Antibacterial activity against Enterococcus faecalis ATCC 29212 after 18 to 24 hrs by two-fold broth microdilution assay. In a few lines: as §3
The test system of experiment [9] is Escherichia coli. Put plainly: Antibacterial activity against […] expressing Escherichia coli isolate 235 after 18 to 24 hrs by two-fold broth microdilution assay. A digest of the protocol:
as §2

Experiment [10] has as its system Staphylococcus aureus. As to the kind of experiment: Antibacterial activity against Staphylococcus aureus ATCC 25923 after 18 to 24 hrs by two-fold broth microdilution assay. In a few lines:
as §3

Experiment [11] relates to Pseudomonas aeruginosa. Put plainly: Antibacterial activity against Pseudomonas aeruginosa FNSST 982 after 18 to 24 hrs by two-fold broth microdilution assay. In a few lines: as §3
The subject of experiment [12] is Pseudomonas aeruginosa. Put plainly: Antibacterial activity against GIM-1 expressing Pseudomonas aeruginosa isolate 197 after 18 to 24 hrs by two-fold broth microdilution assay. In a few lines:
as §3

In experiment [13] the test system is Aeromonas hydrophila. Put plainly: Antibacterial activity against Aeromonas hydrophila FNSST 014 assessed as diameter of zone of inhibition at 30 ug/disc after 24 hrs by disc diffusion method. The conditions noted are these: FNSST 014, 24 h, read-out: DIZ. In a few lines:
as §1

Experiment [14] has as its system Escherichia coli. As to the kind of experiment: Antibacterial activity against Escherichia coli FNSST 982 after 18 to 24 hrs by two-fold broth microdilution assay. A digest of the protocol:
as §3

The test system of the next experiment is Kluyvera intermedia. As to the kind of experiment: Antibacterial activity against TEM-1/SHV-12/[…] expressing Enterobacter intermedius isolate 243 after 18 to 24 hrs by two-fold broth microdilution assay. In a few lines:
as §3

The test system of experiment [15] is Clostridium perfringens. As to the kind of experiment: Antibacterial activity against Clostridium perfringens FNSST 4999 assessed as diameter of zone of inhibition at 30 ug/disc after 24 hrs by disc diffusion method. The conditions noted are these: FNSST 4999, 24 h, read-out: DIZ. In a few lines:
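Ampicillin 30 µg disc run as positive control in CLSI disc diffusion. 100 µL of 10^6 cfu/mL bacteria spread on Mueller Hinton agar, incubated 24 h at 37 °C. Zone diameter measured in mm including the disc, triplicate, mean ± SE.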

In experiment [16] the test system is Enterococcus faecalis. Put plainly: Antibacterial activity against Enterococcus faecalis ATCC 29212 assessed as diameter of zone of inhibition at 30 ug/disc after 24 hrs by disc diffusion method. The conditions noted are these: ATCC 29212, 24 h, read-out: DIZ. In a few lines: as §1
Experiment [17] concerns Clostridium perfringens. Put plainly: Antibacterial activity against Clostridium perfringens FNSST 4999 after 18 to 24 hrs by two-fold broth microdilution assay. A digest of the protocol:
as §2

Experiment [18] concerns Escherichia coli. Put plainly: Antibacterial activity against […] expressing Escherichia coli isolate 4024 after 18 to 24 hrs by two-fold broth microdilution assay. A digest of the protocol: as §2
Experiment [19] has as its system Aeromonas hydrophila. Put plainly: Antibacterial activity against TEM-1/SHV-12 expressing Aeromonas hydrophila isolate 268 after 18 to 24 hrs by two-fold broth microdilution assay. In a few lines: as §3
Experiment [20] deals with Stenotrophomonas maltophilia. As to the kind of experiment: Antibacterial activity against […] expressing Stenotrophomonas maltophilia isolate 125 after 18 to 24 hrs by two-fold broth microdilution assay. In a few lines: as §3
For experiment [21], the system named is Pseudomonas aeruginosa. Put plainly: Antibacterial activity against Pseudomonas aeruginosa FNSST 982 assessed as diameter of zone of inhibition at 30 ug/disc after 24 hrs by disc diffusion method. Particulars: FNSST 982, 24 h, read-out: DIZ. A digest of the protocol:
as §1

The test system of experiment [22] is Bacillus cereus. As to the kind of experiment: Antibacterial activity against Bacillus cereus ATCC 11778 assessed as diameter of zone of inhibition at 30 ug/disc after 24 hrs by disc diffusion method. Particulars: ATCC 11778, 24 h, read-out: DIZ. In a few lines: as §1
The subject of experiment [23] is Staphylococcus aureus. Put plainly: Antibacterial activity against Staphylococcus aureus ATCC 25923 assessed as diameter of zone of inhibition at 30 ug/disc after 24 hrs by disc diffusion method. Particulars: ATCC 25923, 24 h, read-out: DIZ. A digest of the protocol: as §1
Experiment [24] relates to Escherichia coli. As to the kind of experiment: Antibacterial activity against Escherichia coli FNSST 982 assessed as diameter of zone of inhibition at 30 ug/disc after 24 hrs by disc diffusion method. Particulars: FNSST 982, 24 h, read-out: DIZ. In a few lines: as §1
The subject of experiment [25] is Aeromonas caviae. As to the kind of experiment: Antibacterial activity against TEM-1/CTX-M-15 expressing Aeromonas caviae isolate 260 after 18 to 24 hrs by two-fold broth microdilution assay. A digest of the protocol: as §3
Experiment [26] concerns Bacillus cereus. As to the kind of experiment: Antibacterial activity against Bacillus cereus ATCC 11778 after 18 to 24 hrs by two-fold broth microdilution assay. In a few lines: as §3
Experiment [27] relates to Aeromonas caviae. As to the kind of experiment: Antibacterial activity against […] expressing Aeromonas caviae isolate 258 after 18 to 24 hrs by two-fold broth microdilution assay. A digest of the protocol: as §3
Experiment [28] deals with Aeromonas hydrophila. Put plainly: Antibacterial activity against Aeromonas hydrophila FNSST 014 after 18 to 24 hrs by two-fold broth microdilution assay. In a few lines:
as §3

The test system of a further experiment is Aspergillus fumigatus. Put plainly: Antifungal activity against Aspergillus fumigatus FNSST 3833 assessed as diameter of zone of inhibition at 10 ug/disc after 72 hrs by disc diffusion method. Particulars: FNSST 3833, 72 h, read-out: DIZ. In a few lines: (§4)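 The positive control was amphotericin B 10 µg discs on Sabouraud dextrose agar spread with 100 µL of a 10^4 cfu/mL fungal suspension. Plates were kept at 30 °C for 48 h (yeast) or 72 h (molds). Inhibition zone was measured including the 6 mm disc, in triplicate, mean ± SE.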

A further experiment has as its system Talaromyces funiculosus. Put plainly: Antifungal activity against Penicillium funiculosum FNSST 3724 assessed as diameter of zone of inhibition at 10 ug/disc after 72 hrs by disc diffusion method. Particulars: FNSST 3724, 72 h, read-out: DIZ. A digest of the protocol:
as §4

Another experiment concerns Candida albicans. Put plainly: Antifungal activity against Candida albicans ATCC 10231 assessed as diameter of zone of inhibition at 10 ug/disc after 48 hrs by disc diffusion method. The conditions noted are these: ATCC 10231, 48 h, read-out: DIZ. A digest of the protocol:
as §4

≈ marks a conversion by molar mass, not a printed value.

For the molecule `CO/N=C(\C(=O)N[C@@H]1C(=O)N2C(C(=O)O)=C(COC(C)=O)CS[C@H]12)c1csc(N)n1` [CEFOTAXIME], the zone of inhibition at 30 µg/disc was found to be 21.4 mm in the experiment on Klebsiella pneumoniae [1]; 14.7 mm with Aeromonas hydrophila [13]; 28.5 mm in the experiment on Clostridium perfringens [15]; 23.5 mm in the experiment on Enterococcus faecalis [16]; 10.4 mm in the experiment on Pseudomonas aeruginosa [21]; 26.8 mm in the experiment on Bacillus cereus [22]. Also, the results for the zone of inhibition at 30 µg/disc in the experiment with Staphylococcus aureus [23] and in the experiment on Escherichia coli [24] were 21.7 mm and 22.8 mm, respectively. The MIC was 32 µg/mL (≈ 70.3 µM) in the experiment on Enterobacter cloacae [2]; greater than 128 µg/mL in the experiment with Enterobacter cloacae [3]; greater than 256 µg/mL with Escherichia coli [4]; 64 µg/mL (≈ 141 µM) with Klebsiella pneumoniae [5]; greater than 256 µg/mL in the experiment on Enterobacter cloacae [6]; 0.5 µg/mL (≈ 1.1 µM) with Klebsiella pneumoniae [7]. The MIC against Acinetobacter baumannii was greater than 256 µg/mL; with Enterococcus faecalis [8] it was 0.5 µg/mL (≈ 1.1 µM); in the experiment with Escherichia coli [9], greater than 256 µg/mL; with Staphylococcus aureus [10] it was 0.5 µg/mL (≈ 1.1 µM); in the experiment on Pseudomonas aeruginosa [11], 16 µg/mL (≈ 35.1 µM); against Pseudomonas aeruginosa [12] it was 256 µg/mL (≈ 562 µM). Further, the MIC against Escherichia coli [14] is 0.5 µg/mL (≈ 1.1 µM); with Kluyvera intermedia, 8 µg/mL (≈ 17.6 µM); in the experiment on Clostridium perfringens [17], 0.1 µg/mL (≈ 0.22 µM); in the experiment on Escherichia coli [18], 256 µg/mL (≈ 562 µM); against Aeromonas hydrophila [19] it was 256 µg/mL (≈ 562 µM); in experiment [20], 32 µg/mL (≈ 70.3 µM). The MIC turned out to be 256 µg/mL (≈ 562 µM) in the experiment with Aeromonas caviae [25], 0.25 µg/mL (≈ 0.549 µM) with Bacillus cereus [26], 258 µg/mL (≈ 566 µM) in the experiment on Aeromonas caviae [27] and 8 µg/mL (≈ 17.6 µM) in the experiment on Aeromonas hydrophila [28].
Turning to `C[C@@H]1[C@H](O)[C@@H](C)/C=C/C=C/C=C/C=C/C=C/C=C/C=C/[C@H](O[C@@H]2O[C@H](C)[C@@H](O)[C@H](N)[C@@H]2O)C[C@@H]2O[C@](O)(C[C@@H](O)C[C@@H](O)[C@H](O)CC[C@@H](O)C[C@@H](O)CC(=O)O[C@H]1C)C[C@H](O)[C@H]2C(=O)O` [AMPHOTERICIN B], the results for the zone of inhibition at 10 µg/disc in the experiment with Aspergillus fumigatus, in the experiment on Talaromyces funiculosus and in the experiment with Candida albicans were 19.2 mm, 18.3 mm and 21.6 mm, respectively.
